# ChEMBL document CHEMBL3580635, “9-Hydroxycanthin-6-one, a β-Carboline Alkaloid from Eurycoma longifolia, Is the First Wnt Signal Inhibitor through Activation of Glycogen Synthase Kinase 3β without Depending on Casein Kinase 1α” (J Nat Prod, 2015)
# The source made the active and inactive calls. No cut-off for these calls is given here.
# How the values were obtained:
# HCT-116 = assay: Cytotoxicity against Wnt-dependent human HCT116 cells assessed as cell viability after 24 hrs by fluorescence assay; assay type: functional, cell-based; conditions: HCT-116, 24 h
# RKO = assay: Cytotoxicity against Wnt-independent human RKO cells assessed as cell viability after 24 hrs by fluorescence assay; assay type: functional, cell-based
# SW480 [1] = assay: Cytotoxicity against Wnt-dependent human SW480 cells assessed as cell viability after 24 hrs by fluorescence assay; conditions: SW480, 24 h
# HEK293 [2] = assay: Cytotoxicity against HEK293 cells assessed as cell viability after 24 hrs by fluorescence assay; assay type: cell-based; conditions: Homo sapiens, HEK293, 24 h
# [3] = target: T1, Glycogen synthase kinase-3 beta (Homo sapiens, UniProt P49841); assay: Activation of GSK-3beta in HEK293 cells assessed as suppression of TCF/beta-catenin transcriptional activity after 24 hrs by SuperTOPFlash reporter gene assay; assay type: cell-based
# In short: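 STF/293 cells (293 cells stably carrying SuperTOPFlash, seven LEF/TCF sites) seeded 3 × 10^4/well; 24 h later given compound plus LiCl (final 15 mM) for 24 h. Cells lysed and firefly luciferase read, compared with no-compound control. DMSO final below 0.1%. At least triplicate; mean ± SE, n = 3.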
# HEK293 [4] = assay: Cytotoxicity against HEK293 cells transfected with SuperTOPFlash reporter gene assessed as cell viability at 2.5 to 10 uM after 24 hrs by fluorescence assay; assay type: cell-based; conditions: human, hek293, 24 h
# In short: (§1)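 STF/293 cells seeded 3 × 10^4/well, grown 24 h, then exposed 24 h to compound diluted in medium (DMSO final below 0.1%). Cells washed, then given fluorescein diacetate 10 μg/mL in PBS for 1 h at 37 °C. Fluorescence read at ex 485/em 538 nm. Mean ± SE, n = 3.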
# [5] = Cytotoxicity against Wnt-dependent human DLD1 cells assessed as cell viability after 24 hrs by fluorescence assay; assay type: functional, cell-based; conditions: DLD-1, 24 h
# HEK-293T = assay: Cytotoxicity against HEK293T cells assessed as cell viability after 24 hrs by fluorescence assay; assay type: cell-based; conditions: Homo sapiens
# [6] = target: T1, Glycogen synthase kinase-3 beta; assay: Activation of GSK-3beta in human SW480 cells assessed as increase in phosphorylation of beta-catenin at Ser33 at 30 uM after 24 hrs by Western blot analysis in presence of GSK-3beta siRNA; assay type: cell-based
# In short: (§2)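 SW480 cells, 1 × 10^5/well, grown 24 h, then transfected for 3 h with control or GSK3β siRNA (10 pmol, Lipofectamine 2000). Compound then added in DMEM/10% FBS for 24 h. Whole-cell lysates Western blotted, normalized to β-actin.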
# Target sequence in this assay (P49841 whole entry, looked up): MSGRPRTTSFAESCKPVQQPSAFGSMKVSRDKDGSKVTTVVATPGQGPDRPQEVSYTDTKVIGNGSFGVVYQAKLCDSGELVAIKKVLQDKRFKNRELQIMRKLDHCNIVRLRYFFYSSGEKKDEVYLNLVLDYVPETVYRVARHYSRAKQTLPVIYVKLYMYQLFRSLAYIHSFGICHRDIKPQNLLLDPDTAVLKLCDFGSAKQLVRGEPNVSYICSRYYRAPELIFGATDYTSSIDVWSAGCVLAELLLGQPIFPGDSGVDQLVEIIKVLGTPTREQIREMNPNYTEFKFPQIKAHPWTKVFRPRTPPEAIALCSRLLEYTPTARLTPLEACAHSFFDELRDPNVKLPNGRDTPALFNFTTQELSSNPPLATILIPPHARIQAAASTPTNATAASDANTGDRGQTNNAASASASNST
# [7] = target: Casein kinase I isoform alpha (Homo sapiens) (UniProt P48729); assay: Effect on CK1alpha in human SW480 cells assessed as change in phosphorylation of beta-catenin at Ser45 at 10 to 30 uM after 24 hrs by Western blot analysis; assay type: cell-based
# In short: (§3)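 SW480 cells, 1 × 10^6 per 90 mm dish, treated 24 h after seeding for 24 h. Whole-cell lysates made in Triton/deoxycholate buffer with phosphatase and protease inhibitors; cytosolic and nuclear fractions prepared by NE-PER. Proteins run on 10% SDS-PAGE, blotted to PVDF, probed, detected by ECL. Bands normalized to β-actin or histone H1.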
# [8] = Activation of GSK-3beta in zebrafish embryo assessed as suppression of Wnt/beta-catenin signaling pathway at 300 uM measured 10 to 24 hrs post fertilization by TOPdGFP reporter gene-based fluorescence microscopic analysis in presence of MO, p53 MO; conditions: Danio rerio
# In short: (§4)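 TOPdGFP transgenic zebrafish embryos injected at the one- or two-cell stage with 5 ng control or p53 morpholino. Exposed 10–24 hpf at 28.5 °C in E3 medium containing 300 μM compound. TOPdGFP in the midbrain tectum imaged by fluorescence microscopy; apoptotic cells detected by TUNEL kit.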
# Danio rerio [9] = species: Danio rerio; assay: Induction of apoptosis in zebrafish embryo at 300 uM measured 10 to 24 hrs post fertilization by TUNEL assay in presence of MO, p53 MO; assay type: organism-based; conditions: in vivo; in short: as §4
# [10] = target: T1, Glycogen synthase kinase-3 beta; assay: Activation of GSK-3beta in human SW480 cells assessed as increase in phosphorylation of beta-catenin at Ser37 at 10 to 30 uM after 24 hrs by Western blot analysis; assay type: cell-based; in short: as §3
# Target sequence in this assay (P49841 whole entry, looked up): as above
# SW480 [11] = assay: Effect on CK1alpha expression in human SW480 cells at 10 to 30 uM after 24 hrs by Western blot analysis; assay type: functional, cell-based; in short: as §3
# [12] = target: T1, Glycogen synthase kinase-3 beta; assay: Activation of GSK-3beta in human SW480 cells assessed as increase in phosphorylation of beta-catenin at Ser33 at 30 uM after 24 hrs by Western blot analysis in presence of control siRNA; assay type: cell-based; in short: as §2
# Target sequence in this assay (P49841 whole entry, looked up): as above
# Danio rerio [13] = species: Danio rerio; assay: Activation of GSK-3beta in zebrafish embryo assessed as suppression of zic2a gene expression in midbrain tectum at 300 uM measured 4 to 24 hrs post fertilization by in situ hybridization method in presence of MO, p53 MO; assay type: tissue-based
# [14] = target: T1, Glycogen synthase kinase-3 beta; assay: Activation of GSK-3beta in human SW480 cells assessed as increase in phosphorylation of beta-catenin at Thr41 at 30 uM after 24 hrs by Western blot analysis in presence of GSK-3beta siRNA; assay type: cell-based; in short: as §2
# Target sequence in this assay (P49841 whole entry, looked up): as above
# [15] = target: T1, Glycogen synthase kinase-3 beta; assay: Activation of GSK-3beta in human SW480 cells assessed as increase in phosphorylation of beta-catenin at Ser33 at 10 to 30 uM after 24 hrs by Western blot analysis; assay type: cell-based; in short: as §3
# Target sequence in this assay (P49841 whole entry, looked up): as above
# [16] = target: T1, Glycogen synthase kinase-3 beta; assay: Activation of GSK-3beta in human SW480 cells assessed as increase in phosphorylation of beta-catenin at Ser33 at 30 uM after 24 hrs by Western blot analysis in presence of CK1alpha siRNA; assay type: cell-based
# In short: (§5)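 SW480 cells, 5 × 10^4/well, grown 24 h, then transfected for 6 h with control or CK1α siRNA (10 pmol, Lipofectamine 2000). Compound then added in DMEM/10% FBS for 24 h. Whole-cell lysates Western blotted, normalized to β-actin.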
# Target sequence in this assay (P49841 whole entry, looked up): as above
# [17] = target: T1, Glycogen synthase kinase-3 beta; assay: Activation of GSK-3beta in human SW480 cells assessed as increase in phosphorylation of beta-catenin at Thr41 at 30 uM after 24 hrs by Western blot analysis in presence of control siRNA; assay type: cell-based; in short: as §2
# [18] = target: T1, Glycogen synthase kinase-3 beta; assay: Activation of GSK-3beta in human SW480 cells assessed as increase in phosphorylation of beta-catenin at Ser37 at 30 uM after 24 hrs by Western blot analysis in presence of CK1alpha siRNA; assay type: cell-based; in short: as §5
# [19] = target: T1, Glycogen synthase kinase-3 beta; assay: Inhibition of GSK-3beta phosphorylation at Ser9 in human SW480 cells at 30 uM after 24 hrs by Western blot analysis in presence of control and GSK-3beta siRNA; assay type: cell-based; in short: as §2
# [20] = target: T1, Glycogen synthase kinase-3 beta; assay: Activation of GSK-3beta in human SW480 cells assessed as increase in phosphorylation of beta-catenin at Ser37 at 30 uM after 24 hrs by Western blot analysis in presence of control siRNA; assay type: cell-based; in short: as §2
# [21] = target: T1, Glycogen synthase kinase-3 beta; assay: Activation of GSK-3beta in human SW480 cells assessed as downregulation of beta-catenin expression in cytosolic fraction at 10 to 30 uM after 24 hrs by Western blot analysis; assay type: cell-based; in short: as §3
# Danio rerio [22] = species: Danio rerio; assay: Activation of GSK-3beta in zebrafish embryo assessed as reduction of pigment cells on tail at 300 uM measured 4 to 30 hrs post fertilization
# [23] = target: T1, Glycogen synthase kinase-3 beta; assay: Activation of GSK-3beta in human SW480 cells assessed as downregulation of beta-catenin expression in nuclear fraction at 10 to 30 uM after 24 hrs by Western blot analysis; assay type: cell-based; in short: as §3
# SW480 [24] = assay: Effect on GSK-3beta expression in human SW480 cells at 10 to 30 uM after 24 hrs by Western blot analysis; assay type: functional, cell-based; in short: as §3
# [25] = target: T1, Glycogen synthase kinase-3 beta; assay: Activation of GSK-3beta in human SW480 cells assessed as increase in phosphorylation of beta-catenin at Ser37 at 30 uM after 24 hrs by Western blot analysis in presence of GSK-3beta siRNA; assay type: cell-based; in short: as §2
# Danio rerio [26] = species: Danio rerio; assay: Activation of GSK-3beta in zebrafish embryo assessed as reduction of BIO-induced eyeless phenotype appearance at 100 uM measured 4 to 30 hrs post fertilization; design: scale not given: the % may be the effect or the level left
# In short: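 Zebrafish embryos exposed 4–30 hpf at 28.5 °C in E3 medium to BIO (0.5 μM) alone or BIO plus compound (100 μM), then examined under a stereomicroscope.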
# [27] = target: T1, Glycogen synthase kinase-3 beta; assay: Inhibition of GSK-3beta phosphorylation at Ser9 in human SW480 cells at 30 uM after 24 hrs by Western blot analysis in presence of CK1alpha siRNA; assay type: cell-based; in short: as §5
# [28] = target: T1, Glycogen synthase kinase-3 beta; assay: Activation of GSK-3beta in human SW480 cells assessed as increase in phosphorylation of beta-catenin at Thr41 at 30 uM after 24 hrs by Western blot analysis in presence of CK1alpha siRNA; assay type: cell-based; in short: as §5
# HEK293 [29] = assay: Cytotoxicity against HEK293 cells transfected with SuperTOPFlash reporter gene assessed as cell viability at 5 to 20 uM after 24 hrs by fluorescence assay; assay type: cell-based; conditions: human, hek293, 24 h; in short: as §1
# [30] = target: T1, Glycogen synthase kinase-3 beta; assay: Activation of GSK-3beta in human SW480 cells assessed as increase in phosphorylation of beta-catenin at Thr41 at 10 to 30 uM after 24 hrs by Western blot analysis; assay type: cell-based; in short: as §3
# Danio rerio [31] = species: Danio rerio; assay: Activation of GSK-3beta in zebrafish embryo assessed as suppression of mitf gene expression in neural crest cells at 300 uM measured 24 hrs post fertilization by in situ hybridization method in presence of MO, p53 MO; assay type: cell-based
# HEK293 [32] = assay: Cytotoxicity against HEK293 cells transfected with SuperTOPFlash reporter gene assessed as cell viability at 10 to 40 uM after 24 hrs by fluorescence assay; assay type: cell-based; conditions: human, hek293, 24 h; in short: as §1
# Casein kinase I isoform alpha (Homo sapiens), sequence (P48729 2-337 limits assumed): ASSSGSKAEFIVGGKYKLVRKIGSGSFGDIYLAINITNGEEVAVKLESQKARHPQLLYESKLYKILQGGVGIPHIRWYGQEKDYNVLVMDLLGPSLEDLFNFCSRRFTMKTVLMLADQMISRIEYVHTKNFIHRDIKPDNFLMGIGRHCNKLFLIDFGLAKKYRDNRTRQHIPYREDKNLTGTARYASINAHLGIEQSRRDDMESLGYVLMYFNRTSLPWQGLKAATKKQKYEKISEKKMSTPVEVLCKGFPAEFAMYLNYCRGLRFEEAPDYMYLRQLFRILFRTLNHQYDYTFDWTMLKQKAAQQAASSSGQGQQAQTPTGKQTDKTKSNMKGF
compound,measurement,setting,value
CC(=O)O[C@@H]1C[C@H]2C(C)(C)C(=O)C=C[C@]2(C)[C@H]2CC[C@]3(C)C(=CC[C@H]3[C@H]3COC(=O)C3)[C@@]21C,IC50,HCT-116,24.4 µM
same,IC50,RKO,26.4 µM
same,IC50,SW480 [1],11.2 µM
same,IC50,HEK293 [2],31.2 µM
same,Activity,[3],Dose-dependent effect
same,IC50,[3],3 µM
same,Activity,HEK293 [4],Non-toxic
same,IC50,[5],31.7 µM
same,IC50,HEK-293T,> 40 µM
O=c1ccc2nccc3c4ccc(O)cc4n1c23,Activity,[6],inactive
same,Activity,[7],inactive
same,Activity,[8],Active
same,Activity,Danio rerio [9],Non-toxic
same,Activity,[10],Active
same,Activity,SW480 [11],inactive
same,IC50,HCT-116,30 µM
same,Activity,[12],Active
same,IC50,RKO,> 40 µM
same,Activity,Danio rerio [13],Active
same,IC50,SW480 [1],17.4 µM
same,Activity,[14],inactive
same,Activity,[15],Active
same,IC50,HEK293 [2],36.7 µM
same,Activity,[16],Active
same,Activity,[17],Active
same,Activity,[3],Dose-dependent effect
same,IC50,[3],6.8 µM
same,Activity,[18],Active
same,inhibition,[19],Active
same,Activity,[20],Active
same,Activity,[21],Active
same,Activity,Danio rerio [22],Active
same,Activity,[23],Active
same,Activity,SW480 [24],inactive
same,Activity,[25],inactive
same,Activity,Danio rerio [26],46%
same,IC50,[5],> 40 µM
same,inhibition,[27],Active
same,Activity,[28],Active
same,Activity,HEK293 [29],Non-toxic
same,IC50,HEK-293T,> 40 µM
same,Activity,[30],Active
same,Activity,Danio rerio [31],Active
O=c1ccc2nccc3c4ccc(O[C@@H]5O[C@H](CO)[C@@H](O)[C@H](O)[C@H]5O)cc4n1c23,IC50,HCT-116,> 40 µM
same,IC50,RKO,> 40 µM
same,IC50,SW480 [1],> 40 µM
same,IC50,HEK293 [2],36.7 µM
same,Activity,[3],Dose-dependent effect
same,IC50,[3],11.6 µM
same,IC50,[5],> 40 µM
same,Activity,HEK293 [32],Non-toxic
same,IC50,HEK-293T,> 40 µM
